Paper PMC8693849 (RSC Advances, 2021)
Values after ≈ are worked out from the molar mass of the structure shown.

Experiments:
[1] = tested on: P. phaseolicola (GSPB 2828); assay: Agar diffusion method, zone of inhibition; assay type: cell-based, Pseudomonas phaseolicola; conditions: for zone of inhibition at 10 µg/mL / zone of inhibition at 15 µg/mL: Pseudomonas, 24 h, read-out: Diameter of zone inhibition; for Diameter of zone inhibition: P. phaseolicola (GSPB 2828), 15 μg mL^−1, 24 h, average of triplicate
How it was run: (§1)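 Bacterial strains were tested by agar diffusion on nutrient agar (peptone 5 and meat extract 3 g L⁻¹ in distilled water, pH 7.0, 2% agar, autoclaved 121 °C for 20 min). Each test compound (1 mg) was dissolved in 1 mL DMSO and made up to 10 mL with sterile water (100 μg mL⁻¹ stock). The solution was placed in the agar, and inhibition zones were measured after 24 h incubation. Values are the mean of triplicate readings.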

P. fluorescens (S 97) = assay: Agar diffusion method, zone of inhibition; assay type: cell-based, Pseudomonas fluorescens; conditions: for zone of inhibition at 10 µg/mL / zone of inhibition at 15 µg/mL: Pseudomonas fluorescens, 24 h, read-out: Diameter of zone inhibition; for Diameter of zone inhibition: P. fluorescens (S 97), average of triplicate
How it was run: as §1

C. albicans = assay: Agar diffusion method, zone of inhibition; assay type: cell-based, Candida albicans; conditions: for zone of inhibition at 10 µg/mL / zone of inhibition at 15 µg/mL: Candida albicans, 24 h, read-out: Diameter of zone inhibition; for Diameter of zone inhibition: C. albicans, average of triplicate
How it was run: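 For agar diffusion against C. albicans, each test compound (1 mg) was dissolved in 1 mL DMSO and diluted to 10 mL with sterile water (100 μg mL⁻¹ stock). The solution was placed in the agar, and the inhibition zone diameter was read after 24 h. Values are the average of triplicate readings.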

[2] = tested on: K. pneumoniae (MDR clinical isolate); assay: Zone of inhibition against MDR clinical isolate; assay type: cell-based; conditions: for zone of inhibition at 15 µg/mL: Klebsiella pneumoniae, read-out: Diameter of zone inhibition; for Diameter of zone inhibition: MDR K. pneumoniae clinical isolate, 15 μg mL^−1
[3] = tested on: MRSA1 (methicillin resistant S. aureus); assay: Zone of inhibition against MDR clinical isolate; assay type: cell-based; conditions: for zone of inhibition at 15 µg/mL: Staphylococcus aureus, read-out: Diameter of zone inhibition; for Diameter of zone inhibition: MRSA1 clinical isolate, 15 μg mL^−1
Gram-positive bacteria = assay: Agar diffusion method; assay type: cell-based, S. aureus (ATCC 25923) and S. pyogenes (ATCC 19615); conditions: summary of Table 1
How it was run: as §1

S. aureus (ATCC 25923) = assay: Agar diffusion method, zone of inhibition; assay type: cell-based, Staphylococcus aureus; conditions: for zone of inhibition at 10 µg/mL / zone of inhibition at 15 µg/mL: Staphylococcus aureus, ATCC25923, 24 h, read-out: Diameter of zone inhibition; for Diameter of zone inhibition: S. aureus (ATCC 25923), 15 μg mL^−1, 24 h, average of triplicate
How it was run: as §1

S. pyogenes (ATCC 19615) = assay: Agar diffusion method, zone of inhibition; assay type: cell-based, Streptococcus pyogenes; conditions: Streptococcus pyogenes, ATCC19615, 24 h, read-out: Diameter of zone inhibition
Gram-negative bacteria = assay: Agar diffusion method; assay type: cell-based, P. phaseolicola (GSPB 2828) and P. fluorescens (S 97); conditions: summary of Table 1
How it was run: as §1

[4] = tested on: MRSA1 (methicillin resistant S. aureus); assay: Minimal inhibitory concentration; assay type: cell-based
How it was run: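 Broth microdilution against MDR clinical isolates: 80 μl Mueller–Hinton broth plus 20 μl tween 80 received 100 μl test compound, then two-fold serial dilution. Each well was inoculated with 100 μl of 0.5 McFarland suspension ([…]) and incubated covered at 35 ± 2 °C for 24 h. MIC is the lowest concentration inhibiting growth.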

[5] = MRSA1 clinical isolate, Table 2

Molecule | zone of inhibition at 10 µg/mL [1] [mm] | zone of inhibition at 15 µg/mL [1] [mm] | zone of inhibition at 10 µg/mL (P. fluorescens (S 97)) [mm] | zone of inhibition at 10 µg/mL (C. albicans) [mm] | zone of inhibition at 15 µg/mL (C. albicans) [mm] | zone of inhibition at 15 µg/mL [2] [mm] | zone of inhibition at 15 µg/mL [3] [mm] | Activity against Gram-positive bacteria (Gram-positive bacteria) | zone of inhibition at 10 µg/mL (S. aureus (ATCC 25923)) [mm] | zone of inhibition at 10 µg/mL (S. pyogenes (ATCC 19615)) [mm] | zone of inhibition at 15 µg/mL (P. fluorescens (S 97)) [mm] | Activity against Gram-negative bacteria (Gram-negative bacteria) | zone of inhibition at 15 µg/mL (S. aureus (ATCC 25923)) [mm] | zone of inhibition at 15 µg/mL (S. pyogenes (ATCC 19615)) [mm] | also measured
CCOC(=O)C1=C(C)N2NC(C)(c3ccccc3O)N(C(Cc3c[nH]c4ccccc34)C(=O)O)C2=NC1c1ccc(Cl)cc1 (centres unmarked) [Compound 3d, 2-(5-(4-Chlorophenyl)-6-(ethoxycarbonyl)-2-(2-hydroxyphenyl)-2,7-dimethyl-1,2-dihydro-[1,2,4]triazolo[1,5-a]pyrimidin-3(5H)-yl)-3-(1H-indol-3-yl)propanoic acid] | 11 | 23 | 10 | 9 | 10 | 6 | 6 | active |  |  |  |  |  |  | 
CC(=O)C1=C(C)N2NC(C)(c3ccccc3O)N(C(C)C(=O)O)C2=NC1c1ccc(Cl)cc1 (centres unmarked) [Compound 2b, 2-(6-Acetyl-5-(4-chlorophenyl)-2-(2-hydroxyphenyl)-2,7-dimethyl-1,2-dihydro-[1,2,4]triazolo[1,5-a]pyrimidin-3(5H)-yl)propanoic acid] | 16 |  | 15 | 6 | 8 | 25 | 8 |  | 12 | 10 | 29 | active |  |  | 
CC(=O)C1=C(C)N2NC(c3ccccc3O)N(C(C)C(=O)O)C2=NC1c1ccc(Cl)cc1 (centres unmarked) [Compound 2a, 2-(6-Acetyl-5-(4-chlorophenyl)-2-(2-hydroxyphenyl)-7-methyl-1,2-dihydro-[1,2,4]triazolo[1,5-a]pyrimidin-3(5H)-yl)propanoic acid] |  |  | 16 |  |  |  |  |  | 10 | 12 |  |  | 16 |  | 
CC(=O)C1=C(C)N2NC(c3ccccc3O)N(C(Cc3c[nH]c4ccccc34)C(=O)O)C2=NC1c1ccc(Cl)cc1 (centres unmarked) [Compound 2c, 2-(6-Acetyl-5-(4-chlorophenyl)-2-(2-hydroxyphenyl)-7-methyl-1,2-dihydro-[1,2,4]triazolo[1,5-a]pyrimidin-3(5H)-yl)-3-(1H-indol-3-yl)propanoic acid] | 11 | 23 | 12 | 6 | 9 | 8 | 26 | active |  |  | 22 |  |  |  | MIC ([4]; MRSA1, Table 4): 25 µg/mL (≈ 43.9 µM); SI (selectivity index, CC50/MIC) ([4]; MRSA1 vs VERO cells): 10; MIC ([4]; Staphylococcus aureus): 25 µg/mL (≈ 43.9 µM)
2-(5-(4-Chlorophenyl)-6-cyano-2-(2-hydroxyphenyl)-7-imino-1,2-dihydro-[1,2,4]triazolo[1,5-a]pyrimidin-3(7H)-yl)-3-(1H-indol-3-yl)propanoic acid [Compound 8c] |  |  |  |  |  |  |  | active |  |  |  |  |  |  | Diameter of zone inhibition (S. aureus (ATCC 25923)): 30 mm; Diameter of zone inhibition [1]: 24 mm; Diameter of zone inhibition (P. fluorescens (S 97); 10 μg mL^−1, 24 h): 13 mm; Diameter of zone inhibition (P. fluorescens (S 97); 15 μg mL^−1, 24 h): 23 mm; Diameter of zone inhibition (C. albicans; 10 μg mL^−1, 24 h): 8 mm; Diameter of zone inhibition (C. albicans; 15 μg mL^−1, 24 h): 11 mm; Diameter of zone inhibition [2]: 12 mm; Diameter of zone inhibition [3]: 28 mm; MIC [4, 5]: 50 µg/mL
Clc1ccccc1C(c1ccccc1)(c1ccccc1)n1ccnc1 [Clotrimazole, reference compound] |  |  |  | 36 | 44 |  |  |  |  |  |  |  |  |  | 
CC(C(=O)O)N1C2=NC(c3ccc(Cl)cc3)C3=C(CC(C)(C)CC3=O)N2NC1(C)c1ccccc1O (centres unmarked) [Compound 7, 2-(5-(4-Chlorophenyl)-2-(2-hydroxyphenyl)-2,8,8-trimethyl-6-oxo-1,2,6,7,8,9-hexahydro-[1,2,4]triazolo[1,5-a]quinazolin-3(5H)-yl)propanoic acid] | 19 |  |  | 10 | 11 | 20 | 8 |  | 15 | 12 |  | active | 23 | 20 | 
O=C(N[C@H](CO)[C@H](O)c1ccc([N+](=O)[O-])cc1)C(Cl)Cl [Chloramphenicol, reference compound] | 25 | 25 | 30 |  |  |  |  |  |  |  | 30 |  |  |  | 
CCOC(=O)C1=C(C)N2NC(C)(c3ccccc3O)N(C(C)C(=O)O)C2=NC1c1ccc(Cl)cc1 (centres unmarked) [Compound 3b, 2-(5-(4-Chlorophenyl)-6-(ethoxycarbonyl)-2-(2-hydroxyphenyl)-2,7-dimethyl-1,2-dihydro-[1,2,4]triazolo[1,5-a]pyrimidin-3(5H)-yl)propanoic acid] |  |  |  | 10 | 12 | 27 | 12 |  | 12 |  |  | active | 25 | 24 | 
CC(C(=O)O)N1C2=NC(c3ccc(Cl)cc3)c3c([nH]c(=O)[nH]c3=O)N2NC1(C)c1ccccc1O (centres unmarked) [Compound 5, 2-(5-(4-Chlorophenyl)-2-(2-hydroxyphenyl)-2-methyl-6,8-dioxo-1,2,6,7,8,9-hexahydropyrimido[5,4-e][1,2,4]triazolo[1,5-a]pyrimidin-3(5H)-yl)propanoic acid] |  | 30 | 15 | 7 | 9 | 23 | 8 |  |  | 11 | 28 | active | 26 | 25 | 
2-(5-(4-Chlorophenyl)-6-cyano-2-(2-hydroxyphenyl)-7-imino-2-methyl-1,2-dihydro-[1,2,4]triazolo[1,5-a]pyrimidin-3(7H)-yl)-3-(1H-indol-3-yl)propanoic acid [Compound 8d] |  |  |  |  |  |  |  | active |  |  |  |  |  |  | Diameter of zone inhibition (S. aureus (ATCC 25923)): 29 mm; Diameter of zone inhibition [1]: 24 mm; Diameter of zone inhibition (P. fluorescens (S 97); 10 μg mL^−1, 24 h): 12 mm; Diameter of zone inhibition (P. fluorescens (S 97); 15 μg mL^−1, 24 h): 22 mm; Diameter of zone inhibition (C. albicans; 10 μg mL^−1, 24 h): 6 mm; Diameter of zone inhibition (C. albicans; 15 μg mL^−1, 24 h): 7 mm; Diameter of zone inhibition [2]: 10 mm; Diameter of zone inhibition [3]: 25 mm; MIC [4, 5]: 50 µg/mL
CC(=O)OCC1=C(C(=O)O)N2C(=O)[C@@H](NC(=O)Cc3cccs3)[C@H]2SC1 [Cephalothin, reference compound] |  |  |  |  |  |  |  |  | 28 | 30 |  |  | 28 | 30 | 
CC(C(=O)O)N1C2=NC(c3ccc(Cl)cc3)C3=C(CCCC3=O)N2NC1(C)c1ccccc1O (centres unmarked) [Compound 6, 2-(5-(4-Chlorophenyl)-2-(2-hydroxyphenyl)-2-methyl-6-oxo-1,2,6,7,8,9-hexahydro-[1,2,4]triazolo[1,5-a]quinazolin-3(5H)-yl)propanoic acid] |  | 29 | 19 | 7 | 8 | 22 | 10 |  | 15 | 10 |  | active | 25 | 24 | 
